Data published in ChEMBL document CHEMBL1131187, “Synthesis, activity, and molecular modeling of new 2, 4-dioxo-5-(naphthylmethylene)-3-thiazolidineacetic acids and 2-thioxo analogues as potent aldose reductase inhibitors” (J Med Chem, 1998).

target: Aldo-keto reductase family 1 member B1 (Bos taurus, UniProt P16116); experiment: Evaluated in vitro for the inhibition of Aldose reductase.; type: functional
In short: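 Partially purified enzyme from beef lenses homogenized in 96 mM phosphate buffer pH 6.2 at 4 °C; supernatant after 1 h centrifugation at 4 °C. Assay at 37 °C in 96 mM phosphate pH 6.2 with NADPH (0.18 mM) and DL-glyceraldehyde (1 mM). Reaction started with NADPH; A340 decrease followed. Blanks included. Four concentrations, five measures each; IC50 by linear regression of % inhibition vs log concentration.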

In order of rising IC50:
1. O=C(O)Cc1nn(Cc2ccc(Br)cc2F)c(=O)c2ccccc12 [PONALRESTAT]  0.007 µM
2. COc1c(/C=C2\SC(=S)N(CC(=O)O)C2=O)ccc2ccccc12  0.009 µM
3. O=C(O)CN1C(=O)/C(=C/c2ccc3ccccc3c2Br)SC1=S  0.011 µM
4. O=C(O)CN1C(=O)/C(=C/c2cc3ccccc3cc2Br)SC1=S  0.015 µM
5. COc1cc2ccccc2cc1/C=C1\SC(=S)N(CC(=O)O)C1=O  0.02 µM
6. O=C(O)CN1C(=O)S/C(=C\c2cc3ccccc3cc2Cl)C1=O  0.048 µM
7. O=C(O)CN1C(=O)S/C(=C\c2ccc3ccccc3c2Br)C1=O  0.051 µM
8. COc1ccc2cc(/C=C3\SC(=S)N(CC(=O)O)C3=O)ccc2c1  0.067 µM
9. O=C(O)CN1C(=O)/C(=C/c2ccc3ccccc3c2[N+](=O)[O-])SC1=S  0.079 µM
10. O=C(O)CN1C(=O)/C(=C/c2ccc3ccccc3c2)SC1=S  0.096 µM
11. COc1ccc2cc(/C=C3\SC(=O)N(CC(=O)O)C3=O)ccc2c1  0.101 µM
12. COc1cc2ccccc2cc1/C=C1\SC(=O)N(CC(=O)O)C1=O  0.128 µM
13. COc1c(/C=C2\SC(=O)N(CC(=O)O)C2=O)ccc2ccccc12  0.15 µM
14. O=C(O)CN1C(=O)S/C(=C\c2cc3ccccc3cc2Br)C1=O  0.153 µM
15. O=C(O)CN1C(=O)S/C(=C\c2ccc3ccccc3c2)C1=O  0.269 µM
